Measured values from ChEMBL document CHEMBL1126865, “Structure-activity relationship within a series of pyrazolidinone antibacterial agents. 2. Effect of side-chain modification on in vitro activity and pharmacokinetic parameters” (J Med Chem, 1993).
In brackets after ≈: the same amount, converted by molar mass.

Tests used:
[1] = (§1) Plasma half-life in monkey after intravenous administration; assay type: ADME, organism-based; conditions: simiiformes
Outline: (§2)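 Male rhesus monkeys (n = 3) dosed iv at 30 mg/kg in 0.9% saline; plasma sampled from cephalic vein over 3 h. Drug levels by agar well diffusion bioassay (E. coli ATCC4157 or Proteus providentia XC24) against standard curves in spiked plasma. Samples stored at -70 °C. Half-life = 0.693/β, β the terminal slope of plasma vs time curve.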

[2] = Plasma half-life in human after intravenous administration; assay type: ADME, organism-based
[3] = (§3) Plasma half-life in rats after intravenous administration; assay type: ADME, organism-based; conditions: rat
Outline: (§4)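 Male Sprague-Dawley rats were given 20 mg/kg IV in 0.9% saline through an indwelling jugular cannula, which was also used for serial blood sampling. Plasma and cumulative urine (citrate pH 6.5, metabolism cages) were collected over 6 h and stored at -70 °C. Levels were measured by agar well diffusion bioassay against standard curves in plasma or citrate. Half-life = 0.693/β; recovery as % of dose.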

[4] = system: Staphylococcus aureus; assay: In vitro antibacterial activity against Staphylococcus aureus X1.1; assay type: functional
[5] = system: Staphylococcus epidermidis; assay: In vitro antibacterial activity against Staphylococcus epidermidis 222; assay type: functional
[6] = system: Escherichia coli; assay: In vitro antibacterial activity against Escherichia coli EC14; assay type: functional
[7] = system: Streptococcus pyogenes; assay: Minimum inhibitory concentration against Streptococcus pyogenes (C203) after sc administration in mice; assay type: functional
[8] = system: Streptococcus pyogenes; assay: Effective dose against Streptococcus pyogenes (C203) after po administration in mice; assay type: functional
[9] = Half-life period in male rats after iv administration of 20 mg/kg; assay type: ADME, organism-based; set-up: dose 20 mg/kg, route intravenous; conditions: rat, in vivo; outline: as §4
[10] = system: Streptococcus pyogenes; assay: Minimum inhibitory concentration against Streptococcus pyogenes (C203) after po administration in mice; assay type: functional
[11] = Maximum concentration in male CD-1 mice after sc administration of 20 mg/kg; assay type: ADME, organism-based; set-up: dose 20 mg/kg, route subcutaneous; conditions: CD-1, mouse, in vivo
Outline: (§5)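 Male CD-1 mice received 20 mg/kg in 0.9% saline, orally or subcutaneously. Cumulative urine over 0–4 h was collected from metabolism cages into 0.1 M sodium citrate, pH 6.5, and stored at -70 °C. Drug levels were measured by agar well diffusion bioassay (E. coli ATCC4157 or Proteus providentia XC24) against spiked standard curves. Half-life = 0.693/β (terminal slope); urinary recovery as % of dose.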

[12] = Urinary recovery in male CD-1 mice after po administration of 20 mg/kg; assay type: ADME, organism-based; set-up: dose 20 mg/kg, route oral; conditions: CD-1, mouse, urine; outline: as §5
[13] = system: Haemophilus influenzae; assay: In vitro antibacterial activity against Haemophilus influenza C.L; assay type: functional
[14] = system: Streptococcus pyogenes; assay: Effective dose against Streptococcus pyogenes (C203) after sc administration in mice; assay type: functional
[15] = system: Klebsiella aerogenes; assay: In vitro antibacterial activity against Enterobacter aerogenes C32; assay type: functional
[16] = system: Streptococcus pneumoniae; assay: In vitro antibacterial activity against Streptococcus pneumoniae PARK; assay type: functional
[17] = system: Escherichia coli; assay: Minimum inhibitory concentration against Escherichia coli EC14 after sc administration in mice; assay type: functional
[18] = system: Escherichia coli; assay: Effective dose against Escherichia coli EC14 after po administration in mice; assay type: functional
[19] = Urinary recovery in male rats after iv administration of 20 mg/kg; assay type: ADME, organism-based; set-up: dose 20 mg/kg, route intravenous; conditions: rat, urine; outline: as §4
[20] = system: Escherichia coli; assay: Minimum inhibitory concentration against Escherichia coli EC14 after po administration in mice; assay type: functional
[21] = system: Pseudomonas aeruginosa; assay: In vitro antibacterial activity against Pseudomonas PS72; assay type: functional
[22] = Half-life period in male CD-1 mice after sc administration of 20 mg/kg; assay type: ADME, organism-based; set-up: dose 20 mg/kg, route subcutaneous; conditions: CD-1, mouse, in vivo; outline: as §5
[23] = Plasma binding expressed as percentage in rats […]; assay type: ADME, organism-based; conditions: rat, iv, read-out: Plasma binding (converted)
Outline: (§6)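 Binding was measured in vitro in pooled Sprague-Dawley rat plasma at a drug concentration of 20 μg/mL by ultrafiltration and reported as % bound.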

[24] = Maximum concentration in male rats after iv administration of 20 mg/kg; assay type: ADME, organism-based; set-up: dose 20 mg/kg, route intravenous; conditions: rat, in vivo; outline: as §4
[25] = system: Klebsiella pneumoniae; assay: In vitro antibacterial activity against Klebsiella X26; assay type: functional
[26] = system: Escherichia coli; assay: Effective dose against Escherichia coli EC14 after sc administration in mice; assay type: functional
[27] = Urinary recovery expressed as percentage dose in male rats after iv administration of 20 mg/kg; assay type: ADME, organism-based; set-up: dose 20 mg/kg, route intravenous; conditions: rat, urine; outline: as §4
[28] = Plasma binding in male rats […] expressed as percentage of plasma binding; assay type: ADME, organism-based; conditions: rat, iv, read-out: Plasma binding (converted); outline: as §6
[29] = Urinary recovery expressed as percentage dose in male CD-1 mice after po administration of 20 mg/kg; assay type: ADME, organism-based; set-up: dose 20 mg/kg, route oral; conditions: CD-1, mouse, urine; outline: as §5
[30] = system: Rattus norvegicus; assay: as §3; assay type: functional, organism-based; outline: as §4
[31] = system: Monkey; assay: as §1; assay type: functional, organism-based; conditions: Cercopithecidae; outline: as §2

half-life [1] [min]	half-life [2] [min]	half-life [3] [min]	MIC [4] [µg/mL]	MIC [5] [µg/mL]	MIC [6] [µg/mL]	half-life [9] [min]	MIC [13] [µg/mL]	MIC [15] [µg/mL]	MIC [16] [µg/mL]	MIC [21] [µg/mL]	Cmax [24] [µg/mL]	MIC [25] [µg/mL]	dose excreted [27] [%]	SMILES	further results
44	96	15	–	–	–	–	–	–	–	–	–	–	–	CO/N=C(\C(=O)N[C@@H]1C(=O)N2C(C(=O)O)=CCS[C@H]12)c1csc(N)n1 [CEFTIZOXIME]	–
–	–	25	32 (≈ 72 µM)	64 (≈ 144 µM)	0.06 (≈ 0.135 µM)	24.7	0.5 (≈ 1.12 µM)	0.25 (≈ 0.562 µM)	0.25 (≈ 0.562 µM)	> 128	120	0.125 (≈ 0.281 µM)	–	CO/N=C(\C(=O)NC1CN2CC(S(C)(=O)=O)=C(C(=O)O)N2C1=O)c1csc(N)n1 (stereo not given)	MIC [7]: 0.03 µg/mL (≈ 0.0675 µM); ED50 [8]: 13.5 mg/kg; MIC [10]: 0.03 µg/mL (≈ 0.0675 µM); Cmax [11]: 53.8 µg/mL; dose excreted [12]: < 2%; ED50 [14]: 1.8 mg/kg; MIC [17]: 0.06 µg/mL (≈ 0.135 µM); ED50 [18]: 7.93 mg/kg; dose excreted [19]: 80.4%; MIC [20]: 0.06 µg/mL (≈ 0.135 µM); half-life [22]: 10.6 min; fraction unbound [23]: 0.78; ED50 [26]: < 0.625 mg/kg
–	–	18	64 (≈ 164 µM)	64 (≈ 164 µM)	0.25 (≈ 0.639 µM)	17.9	0.5 (≈ 1.28 µM)	1 (≈ 2.56 µM)	0.25 (≈ 0.639 µM)	> 128	120	0.25 (≈ 0.639 µM)	87.8	CO/N=C(\C(=O)N[C@H]1CN2CC(C#N)=C(C(=O)O)N2C1=O)c1csc(N)n1	MIC [7]: 0.25 µg/mL (≈ 0.639 µM); ED50 [8]: 6.68 mg/kg; MIC [10]: 0.25 µg/mL (≈ 0.639 µM); Cmax [11]: 71 µg/mL; ED50 [14]: 0.625 mg/kg; MIC [17]: 0.25 µg/mL (≈ 0.639 µM); ED50 [18]: 7.87 mg/kg; MIC [20]: 0.25 µg/mL (≈ 0.639 µM); fraction unbound [28]: 0.585; dose excreted [29]: < 2%; half-life [22]: 12.2 min; ED50 [26]: 0.67 mg/kg
36	–	11	4 (≈ 8.26 µM)	8 (≈ 16.5 µM)	0.06 (≈ 0.124 µM)	11.3	0.125 (≈ 0.258 µM)	0.25 (≈ 0.516 µM)	0.06 (≈ 0.124 µM)	128 (≈ 264 µM)	70.3	0.015 (≈ 0.031 µM)	53.1	C=CCCO/N=C(/C(=O)N[C@H]1CN2CC(S(C)(=O)=O)=C(C(=O)O)N2C1=O)c1csc(N)n1	–
–	48	–	–	–	–	–	–	–	–	–	–	–	–	Cn1nnnc1SCC1=C(C(=O)O)N2C(=O)[C@@H](NC(=O)[C@H](O)c3ccccc3)[C@H]2SC1 [CEFAMANDOLE]	T1/2 [30]: 15 min; T1/2 [31]: 34 min
–	–	15	8 (≈ 15.4 µM)	16 (≈ 30.7 µM)	0.125 (≈ 0.24 µM)	14.7	0.125 (≈ 0.24 µM)	0.5 (≈ 0.96 µM)	0.06 (≈ 0.115 µM)	> 128	74.3	0.03 (≈ 0.0576 µM)	44.2	CCCS(=O)(=O)C1=C(C(=O)O)N2C(=O)[C@@H](NC(=O)/C(=N/OCCCl)c3csc(N)n3)CN2C1	–
–	–	–	> 128	> 128	0.03 (≈ 0.0647 µM)	–	0.06 (≈ 0.129 µM)	0.125 (≈ 0.27 µM)	16 (≈ 34.5 µM)	64 (≈ 138 µM)	–	0.25 (≈ 0.539 µM)	–	CC(C)(O/N=C(/C(=O)N[C@H]1CN2CC(C#N)=C(C(=O)O)N2C1=O)c1csc(N)n1)C(=O)O	–

SMILES	half-life [1] [min]	half-life [2] [min]	half-life [3] [min]	MIC [4] [µg/mL]	MIC [5] [µg/mL]	MIC [6] [µg/mL]	half-life [9] [min]	MIC [13] [µg/mL]	MIC [15] [µg/mL]	MIC [16] [µg/mL]	MIC [21] [µg/mL]	Cmax [24] [µg/mL]	MIC [25] [µg/mL]	dose excreted [27] [%]	further results
CC(C)(O/N=C(\C(=O)N[C@@H]1C(=O)N2C(C(=O)[O-])=C(C[n+]3ccccc3)CS[C@H]12)c1csc(N)n1)C(=O)O [CEFTAZIDIME]	49	108	23	–	–	–	–	–	–	–	–	–	–	–	–
